Most compounds without a hit are left out; they make up all but 12% or so of the library.
Dynein transport: blocks dynein driven cargo transport along microtubules; 3617.4 mouse cells, GR-EGFP nuclear translocation imaging; test concentration mostly 20 µM; stimulated with dexamethasone, 1 µM; hits give low values; 220,000 compounds, 0.47% hits; z-score, hits read low;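 active = plate z-score of nuclear minus cytoplasmic receptor signal below a set negative limit, without overly bright fluorescence or cell loss, cut at about -3.5 in these data, passing the limit was not always enough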;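 note: z-score of nuclear minus cytoplasmic ring GR-EGFP intensity difference per well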
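Schedule: 48 h induction, then 1 h compound, then 30 min agonist, 37 °C. Buffer or medium: tetracycline-free induction medium containing charcoal-stripped FBS. Reagent: 1.0 µM final dexamethasone stimulus. Evaluation: nuclear versus cytoplasmic GR-EGFP signal, averaged per well. Signal: high-content fluorescence imaging after fixation.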
bCat nuc transl: modulators of beta-catenin nuclear translocation; HeLa beta-catenin nuclear translocation, immunofluorescence imaging; nuclear translocation activity, % at 5 µM; 190,000 compounds, 0.3% hits; AID 1665;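 active = nuclear translocation activity above 50% at 5 µM, with a well cell count of 50 or more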;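 note: per-cell ratio of nuclear to cytoplasmic median beta-catenin stain intensity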
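Read-out: Nuclear/cytoplasmic beta-catenin signal ratio, % activation | Assay system: Human HeLa cell line | Times: 24 h compound exposure at 37°C, 5% CO2 | Signal: Fluorescence imaging of beta-catenin antibody stain plus DAPI | Dosing: 5 µM primary, 0.02–20 µM confirmation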
Autophagy HCS: modulators of autophagy; MEF GFP-LC3 puncta imaging; test concentration mostly 10 µM; calls only at 10 µM (by protocol); 190,000 compounds, 0.98% hits; AID 463193;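 active = percentage of spot-positive cells more than 3 SD above its plate mean, without a fluorescence outlier flag or 80% toxicity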
CHOP inh: blocks CHOP induction under ER stress; CHO-K1 CHOP-promoter luciferase, tunicamycin-induced, 15-18 h; inhibition, % at 10 µM; 220,000 compounds, 3.8% hits; AID 2732;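 active = compounds that reduced the stress-induced luciferase reporter signal by more than about 70% of percent inhibition, limit read from the data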
Lmaj promast: reduces viability of Leishmania major promastigotes; resazurin fluorescence viability; inhibition, % at 10 µM; 200,000 compounds, 9% hits; AID 1063; in the data active = inhibition above about 50%;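 note: promastigotes grown with compound for 44 hours at 28 °C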
MT stabilize HCS: microtubule stabilization, imaging screen; HeLa tubulin immunostaining HCS, 24 h; share of cells brighter than vehicle mean+2SD; AID 2205; 200,000 compounds, 0.83% hits; % tubulin-high responders, % at 10 µM;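 active = plate Z-score above 3 for both tubulin-high and condensed-nucleus cell shares, with cell loss under 80%, at 10 µM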;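 note: anti alpha tubulin signal scored within the nucleus-defined area of each cell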
Of the large screens only hits and unclear results are named; the others gave an inactive call.

CN(C(=O)COC(=O)CCc1c[nH]c2ccccc12)C(c1ccccc1)c1ccccc1	none
O=C(c1ccccn1)N(c1ccccc1)C1(C(=O)NC2CCCCC2)CCCCC1	none
COc1ccccc1C(=O)NCC(=O)N/N=C/c1cccc(Cl)c1	none (no result: bCat nuc transl)
COc1ccc(CNC(=O)CN2C(=O)C3C4C=CC(C4)C3C2=O)cc1 (stereo unspecified)	Autophagy HCS active (no result: bCat nuc transl)
CCC1Oc2ccc(C)cc2N(Cc2cccc(C)c2)C1=O (stereo unspecified)	CHOP inh 96
Cc1cc(C(C)(C)C)oc1C(=O)N(CC(=O)NC1CCCC1)c1cccc(C(F)(F)F)c1	CHOP inh 82.5
O=C(c1cc2cc([N+](=O)[O-])ccc2s1)N1CCOCC1	none
CC(NC(=O)c1cccc(F)c1)C(c1cccs1)N1CCN(C)CC1 (stereo unspecified)	none
CC1CCN(CCC(=O)Nc2ccc(Cl)cc2)CC1	none
O=C(Cc1ccccc1Cl)NCCCn1ccnc1	Lmaj promast 62
CCCOc1c(Br)cc(C2C3=C(CCCC3=O)N(C)C3=C2C(=O)CCC3)cc1OC	Lmaj promast 97 (no result: bCat nuc transl)
O=C(N/N=C/c1ccco1)c1ccccc1OCc1ccccc1Cl	Lmaj promast 69
Cc1cccc(C)c1NC(=S)NCc1ccccc1	none
Cc1cc(OCCCCCn2ccnc2)cc(C)c1Cl	Lmaj promast 99
C[n+]1c2n(c3ccccc31)N=C(c1ccc(Cl)cc1)CS2	Lmaj promast 86
COc1ccc(-c2nnc(Nc3nc4c(OC)cccc4s3)o2)cc1	Lmaj promast 79.2
CCOC(=O)c1c(NC(C)=O)sc2c(OCCN(CC)CC)c(Br)ccc12	Lmaj promast 100
CCOC(=O)c1c(C)oc2cc(Br)c(OC)cc12	none
Cc1cc(C(C)(C)C)oc1C(=O)N(CC(=O)NC1CCCC1)Cc1ccccc1Cl	none
CCN(c1ccccc1)S(=O)(=O)c1ccc(NC(=S)NC(=O)c2cccs2)cc1	Lmaj promast 85
Cc1ccc(S(=O)(=O)N(CC(O)CN2CCCCC2)c2ccccc2)cc1 (stereo unspecified)	none
O=c1[nH]cnc(O)c1C(c1ccc2c(c1)OCO2)c1c(O)nc[nH]c1=O	none
Cc1ccccc1OCC(=O)OCC(=O)NCc1cccs1	none
CCOC(=O)c1cnc(SCC(=O)Nc2cc(OC)cc(OC)c2)nc1N	CHOP inh 76
CCOC(=O)Cn1c(=O)oc2cc(S(=O)(=O)N3CCc4ccccc43)ccc21	Lmaj promast 60 (no result: bCat nuc transl)
COc1coc(/C=C/C(=O)O)cc1=O	none (no result: bCat nuc transl)
COc1cccc(-c2cc(-c3cccnc3)nc(N)c2C#N)c1	none (no result: Autophagy HCS, Lmaj promast, MT stabilize HCS)
CCCCCCCn1c(=N)n(CC(O)c2ccco2)c2ccccc21 (stereo unspecified)	Lmaj promast 81.8
CCOC(=O)N1CCN(C(=O)CSc2nnc(-c3ccc(C)c(C)c3)o2)CC1	none (no result: bCat nuc transl)
Clc1ccc(-c2nc3ccccn3c2CN2CCOCC2)cc1	none
Cc1noc(C)c1COc1cccc(C(=O)Nc2ccc(C#N)cc2)c1	Lmaj promast 83 (no result: bCat nuc transl)
O=C(/C=C\c1ccc2c(c1)OCO2)Nc1nnc(SCC(=O)OCc2ccccc2)s1	Lmaj promast 92
C=CCN1C(=O)NC2(O)C(=O)c3ccccc3C12O (stereo unspecified)	none
CCOC(=O)c1sc(-c2ccc(Br)cc2)cc1N	CHOP inh 81
CC(C)c1ccc(N2CC(C)(C)C2=O)cc1	none
O=C(NCc1ccco1)C1CC(c2cc(C(F)(F)F)cc(C(F)(F)F)c2)=NO1 (stereo unspecified)	bCat nuc transl 92 (no result: Autophagy HCS, Lmaj promast, MT stabilize HCS)
CC/C(=N\NC(=S)Nc1cc(C)ccc1C)c1ccc(OC(F)F)cc1	Lmaj promast 73.8 (no result: bCat nuc transl)
CC(C)(C)NC(=O)COC(=O)c1cc(S(=O)(=O)N2CCCCC2)ccc1N1CCOCC1	none
CCN1CCN(c2cc(C(C)(C)C)nc3c(-c4ccccc4)c(C)nn23)CC1	Lmaj promast 95.8
COc1cccc(C2c3[nH]c4ccccc4c3CCN2Cc2cccn2-c2ncccn2)c1 (stereo unspecified)	none

High-throughput results: PubChem BioAssay, several laboratories
